# ChEMBL document CHEMBL1121884, “Piperazinylquinoxalines with central serotoninmimetic activity” (1981)
# Experiments:
# Assay type in all cases: functional
# [1] = target: T1, Serotonin (5-HT) receptor (Rattus norvegicus) (UniProt P35563+P35365+P32305+P31388+Q9JJ16+P28564+P30994+Q62758+P08909+P14842+P30940+P35364+P19327+P28565); test: (§1) Ability to elicit head twitches in rats (a serotonin mimetic response); parameters: concentration or dose not given beside the values
# Summary of the method: (§2)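 Female Sprague-Dawley rats (150-250 g), compound given ip in 1% methylcellulose vehicle, dose as base weight; quantal scoring of rats showing at least one head twitch during a 2-min observation beginning 30 min after dosing; usually six rats per dose level; vehicle controls run.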
# [2] = target: Sodium-dependent serotonin transporter (Rattus norvegicus) (UniProt P31652); test: Serotonin neuronal reuptake blocking activity was determined by the antagonism of the head twitch response induced in rats; parameters: concentration or dose not given beside the values
# Sodium-dependent serotonin transporter (Rattus norvegicus), sequence (P31652 whole entry): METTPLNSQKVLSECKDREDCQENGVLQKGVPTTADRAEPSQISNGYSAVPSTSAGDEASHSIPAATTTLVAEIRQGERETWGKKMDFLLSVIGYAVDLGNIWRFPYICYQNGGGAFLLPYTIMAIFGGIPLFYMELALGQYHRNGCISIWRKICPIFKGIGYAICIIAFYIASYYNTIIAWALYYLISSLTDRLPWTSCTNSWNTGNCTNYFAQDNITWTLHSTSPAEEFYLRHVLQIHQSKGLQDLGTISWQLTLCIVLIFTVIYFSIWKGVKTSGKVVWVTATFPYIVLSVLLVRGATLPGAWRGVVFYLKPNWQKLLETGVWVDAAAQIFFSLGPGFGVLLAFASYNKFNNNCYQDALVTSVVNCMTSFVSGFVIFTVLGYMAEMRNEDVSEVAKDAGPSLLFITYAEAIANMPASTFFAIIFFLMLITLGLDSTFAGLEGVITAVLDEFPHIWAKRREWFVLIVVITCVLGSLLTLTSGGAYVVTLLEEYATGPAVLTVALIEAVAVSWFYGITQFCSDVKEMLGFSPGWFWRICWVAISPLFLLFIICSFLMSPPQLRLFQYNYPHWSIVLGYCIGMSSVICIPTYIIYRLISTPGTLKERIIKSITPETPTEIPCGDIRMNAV
# Summary of the method: (§3)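 Female Sprague-Dawley rats (150-250 g) dosed ip with compound (1% methylcellulose vehicle, dose as base weight), then p-chloromethamphetamine 6.0 mg/kg ip 1 h later; head twitches observed 30 min after PCMA; scored as rats not twitching; usually six rats per dose; ED50 = dose antagonizing PCMA head twitch in 50% of animals, with 95% confidence limits.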
# Rattus norvegicus [3] = test: Serotonin neuronal reuptake blocking activity was determined by the antagonism of the head twitch response induced by treatment of rats with p-chloromethamphetamine (PCMA) after 4 mg/kg of ip administration; conditions: route intraperitoneal; summary of the method: as §3
# Rattus norvegicus [4] = test: Serotonin neuronal reuptake blocking activity was determined by the antagonism of the head twitch response induced by treatment of rats with p-chloromethamphetamine (PCMA) after 0.4 mg/kg of ip administration; conditions: route intraperitoneal; summary of the method: as §3
# [5] = target: T1, Serotonin (5-HT) receptor (Rattus norvegicus); test: as §1; parameters: concentration or dose not given beside the values; summary of the method: as §2; remark: listed apart in the source
# [6] = target: T1, Serotonin (5-HT) receptor (Rattus norvegicus); test: as §1; parameters: concentration or dose not given beside the values; summary of the method: as §2; remark: listed apart in the source
# Rattus norvegicus [7] = test: Serotonin neuronal reuptake blocking activity was determined by the antagonism of the head twitch response induced by treatment of rats with p-chloromethamphetamine (PCMA) after 0.4 mg/kg of ip administration; 6/10; conditions: route intraperitoneal
# Summary of the method: (§4)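 Female Sprague-Dawley rats (150-250 g) dosed ip with compound in 1% methylcellulose vehicle. p-Chloromethamphetamine 6.0 mg/kg ip was given 1 h later, and head movements were observed 30 min after that. Scored as number of rats not showing head twitches. Six rats per dose unless otherwise noted. Doses expressed as base weight.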
# Rattus norvegicus [8] = test: Serotonin neuronal reuptake blocking activity was determined by the antagonism of the head twitch response induced in rats with p-chloromethamphetamine (PCMA) after 40 mg/kg of ip administration;9/10; conditions: route intraperitoneal; summary of the method: as §4
# Rattus norvegicus [9] = test: Ability to elicit head twitches in rats a response characteristic of a serotonin mimetic action in the central nervous system after 40 mg/kg of ip administration; 3/10; conditions: route intraperitoneal
# Rattus norvegicus [10] = test: Ability to elicit head twitches in rats a response characteristic of a serotonin mimetic action in the central nervous system was measured after 4 mg/kg of ip administration; 2/10; conditions: route intraperitoneal
# Rattus norvegicus [11] = test: Serotonin neuronal reuptake blocking activity was determined by the antagonism of the head twitch response induced by treatment of rats with p-chloromethamphetamine (PCMA) after 4 mg/kg of ip administration; 7/10; conditions: route intraperitoneal; summary of the method: as §4
# Rattus norvegicus [12] = test: Ability to elicit head twitches in rats a response characteristic of a serotonin mimetic action in the central nervous system was measured after 0.4 mg/kg of ip administration; 0/10; conditions: route intraperitoneal
# Rattus norvegicus [13] = test: Serotonin neuronal reuptake blocking activity was determined by the antagonism of the head twitch response induced in rats with p-chloromethamphetamine (PCMA) after 40 mg/kg of ip administration; 2/4; conditions: route intraperitoneal; summary of the method: as §3
# [14] = target: Sodium-dependent serotonin transporter (Rattus norvegicus) (UniProt P31652); test: (§5) Serotonin neuronal reuptake blocking activity was determined by the antagonism of the head twitch response induced by treatment of rats; parameters: concentration or dose not given beside the values; summary of the method: as §3
# [15] = target: Sodium-dependent serotonin transporter (Rattus norvegicus) (UniProt P31652); test: as §5; parameters: concentration or dose not given beside the values; summary of the method: as §3; remark: listed apart in the source
# Rattus norvegicus [16] = test: Serotonin neuronal reuptake blocking activity was determined by the antagonism of the head twitch response induced by treatment of rats with p-chloromethamphetamine (PCMA) after 4 mg/kg of ip administration; 2/12; conditions: route intraperitoneal; summary of the method: as §3
# Rattus norvegicus [17] = test: Serotonin neuronal reuptake blocking activity was determined by the antagonism of the head twitch response induced by treatment of rats with p-chloromethamphetamine (PCMA) after 0.4 mg/kg of ip administration; 1/12; conditions: route intraperitoneal; summary of the method: as §3
# Rattus norvegicus [18] = test: Ability to elicit head twitches in rats a response characteristic of a serotonin mimetic action in the central nervous system after 40 mg/kg of ip administration; 0/12; conditions: route intraperitoneal; summary of the method: as §2
# Rattus norvegicus [19] = test: Serotonin neuronal reuptake blocking activity was determined by the antagonism of the head twitch response induced in rats with p-chloromethamphetamine (PCMA) after 40 mg/kg of ip administration; 8/12; conditions: route intraperitoneal; summary of the method: as §3
# Rattus norvegicus [20] = test: Ability to elicit head twitches in rats a response characteristic of a serotonin mimetic action in the central nervous system was measured after 0.4 mg/kg of ip administration; 0/12; conditions: route intraperitoneal; summary of the method: as §2
# Rattus norvegicus [21] = test: Ability to elicit head twitches in rats a response characteristic of a serotonin mimetic action in the central nervous system was measured after 4 mg/kg of ip administration; 4/12; conditions: route intraperitoneal; summary of the method: as §2
smiles,measurement,setting,value
Nc1ccc2nc(N3CCNCC3)cnc2c1,Activity,[1],2
same,PCMA antagonism,[2],3
same,PCMA antagonism,Rattus norvegicus [3],4
same,PCMA antagonism,Rattus norvegicus [4],2
same,Activity,[5],0
same,Activity,[6],1
Cl.FC(F)(F)c1ccc2nc(N3CCNCC3)cnc2c1,PCMA antagonism,Rattus norvegicus [7],6
same,PCMA antagonism,Rattus norvegicus [8],9
same,Activity,Rattus norvegicus [9],3
same,Activity,Rattus norvegicus [10],2
same,PCMA antagonism,Rattus norvegicus [11],7
same,Activity,Rattus norvegicus [12],0
Cl.Clc1cccc2nc(N3CCNCC3)cnc12,Activity,[1],2
same,PCMA antagonism,Rattus norvegicus [13],2
same,Activity,[5],0
same,PCMA antagonism,[14],0
same,PCMA antagonism,[15],0
same,Activity,[6],0
Cc1ccc2nc(N3CCNCC3)cnc2c1.Cl,PCMA antagonism,Rattus norvegicus [16],2
same,PCMA antagonism,Rattus norvegicus [17],1
same,Activity,Rattus norvegicus [18],0
same,PCMA antagonism,Rattus norvegicus [19],8
same,Activity,Rattus norvegicus [20],0
same,Activity,Rattus norvegicus [21],4
